According to ChEMBL document CHEMBL5247578, “Effective synthesis of benzimidazoles-imidazo[1,2-a]pyrazine conjugates: A comparative study of mono-and bis-benzimidazoles for antitumor activity” (Eur J Med Chem, 2019):

How the values were obtained:
SK-MEL-2 = assay: Growth inhibition against human SK-MEL-2 cells assessed as total growth inhibitory concentration incubated for 48 hrs by sulforhodamine B assay; assay type: functional
HEK293 = assay: Cytotoxicity against human HEK293 cells assessed as reduction in cell viability at 0.0000001 M incubated for 48 hrs by MTT colorimetric assay relative to control; assay type: toxicity, cell-based; settings: hek293, 48 h, 0.1 µM, dose 100 nM
COLO 205 [1] = assay: Growth inhibition against human COLO 205 cells incubated for 48 hrs by sulforhodamine B assay; assay type: functional
Malme-3M = assay: Antiproliferative activity against human Malme-3M cells assessed as cell growth at 0.00001 M incubated for 48 hrs by SRB assay relative to control; assay type: functional; settings: read-out: Activity
OVCAR-8 = assay: Antiproliferative activity against human OVCAR-8 cells assessed as cell growth at 0.0000001 M incubated for 48 hrs by SRB assay relative to control; assay type: functional; settings: dose 100 nM, read-out: Activity
HOP-92 [2] = assay: Antiproliferative activity against human HOP-92 cells assessed as cell growth at 0.0001 M incubated for 48 hrs by SRB assay relative to control; assay type: functional; settings: read-out: Activity
In short: (§1)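 NCI-60 five-dose screen (10^-4 to 10^-8 M). Cells grown in RPMI 1640 with 5% FBS and 2 mM L-glutamine, plated at 5,000-40,000 cells/well and preincubated 24 h. Drug given from DMSO stock, then 48 h at 37 °C, 5% CO2. For adherent lines, cells fixed with cold TCA, SRB-stained and read at 515 nm. Percent growth taken against time-zero and untreated control.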

OVCAR-3 = assay: Antiproliferative activity against human OVCAR-3 cells assessed as cell growth at 0.000001 M incubated for 48 hrs by SRB assay relative to control; assay type: functional; settings: read-out: Activity
T47D [3] = assay: Antiproliferative activity against human T47D cells assessed as cell growth at 0.000001 M incubated for 48 hrs by SRB assay relative to control; assay type: functional; settings: read-out: Activity
IGROV-1 = assay: Antiproliferative activity against human IGROV-1 cells assessed as cell growth at 0.00001 M incubated for 48 hrs by SRB assay relative to control; assay type: functional; settings: read-out: Activity
SK-OV-3 = assay: Antiproliferative activity against human SK-OV-3 cells assessed as cell growth inhibition by measuring lethal concentration incubated for 48 hrs by sulforhodamine B assay; assay type: functional; settings: read-out: LC50 (the source's name)
NCI-H322M = assay: Growth inhibition against human NCI-H322M cells assessed as total growth inhibitory concentration incubated for 48 hrs by sulforhodamine B assay; assay type: functional
NCI-H23 = assay: Antiproliferative activity against human NCI-H23 cells assessed as cell growth at 0.0001 M incubated for 48 hrs by SRB assay relative to control; assay type: functional; settings: read-out: Activity
OVCAR-4 = assay: Antiproliferative activity against human OVCAR-4 cells assessed as cell growth at 0.00000001 M incubated for 48 hrs by SRB assay relative to control; assay type: functional; settings: dose 10 nM, read-out: Activity
T47D [4] = assay: Growth inhibition against human T47D cells incubated for 48 hrs by sulforhodamine B assay; assay type: functional
HT-29 = assay: Growth inhibition against human HT-29 cells incubated for 48 hrs by sulforhodamine B assay; assay type: functional
SK-MEL-5 = assay: Antiproliferative activity against human SK-MEL-5 cells assessed as cell growth at 0.0001 M incubated for 48 hrs by SRB assay relative to control; assay type: functional; settings: read-out: Activity
HL-60 = assay: Antiproliferative activity against human HL-60 cells assessed as cell growth at 0.00000001 M incubated for 48 hrs by SRB assay relative to control; assay type: functional; settings: dose 10 nM, read-out: Activity; in short: as §1
T47D [5] = assay: Antiproliferative activity against human T47D cells assessed as cell growth at 0.00001 M incubated for 48 hrs by SRB assay relative to control; assay type: functional; settings: read-out: Activity
HCT-15 = assay: Antiproliferative activity against human HCT-15 cells assessed as cell growth at 0.0000001 M incubated for 48 hrs by SRB assay relative to control; assay type: functional; settings: dose 100 nM, read-out: Activity; in short: as §1
SR = assay: Growth inhibition against human SR cells incubated for 48 hrs by sulforhodamine B assay; assay type: functional
TK-10 = assay: Antiproliferative activity against human TK-10 cells assessed as cell growth at 0.0000001 M incubated for 48 hrs by SRB assay relative to control; assay type: functional; settings: dose 100 nM, read-out: Activity
COLO 205 [6] = assay: Antiproliferative activity against human COLO 205 cells assessed as cell growth at 0.0001 M incubated for 48 hrs by SRB assay relative to control; assay type: functional; settings: read-out: Activity
In short: (§2)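 NCI-60 five-dose screen over 10^-4–10^-8 M (10-fold dilutions). Cells grown in RPMI 1640 with 5% FBS and 2 mM L-glutamine, seeded at 5,000–40,000 cells/well and preincubated 24 h. Drug from DMSO stock, 48 h at 37 °C, 5% CO2. Adherent cells TCA-fixed and stained with 0.4% SRB; A515 read. Percent growth = (Ti−Tz)/(C−Tz)×100, or (Ti−Tz)/Tz×100 when Ti<Tz.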

UACC-257 = assay: Antiproliferative activity against human UACC-257 cells assessed as cell growth at 0.00001 M incubated for 48 hrs by SRB assay relative to control; assay type: functional; settings: read-out: Activity
HOP-92 [7] = assay: Growth inhibition against human HOP-92 cells assessed as total growth inhibitory concentration incubated for 48 hrs by sulforhodamine B assay; assay type: functional
NCI/ADR-RES = assay: Antiproliferative activity against human NCI/ADR-RES cells assessed as cell growth at 0.00000001 M incubated for 48 hrs by SRB assay relative to control; assay type: functional; settings: dose 10 nM, read-out: Activity
SW-620 = assay: Antiproliferative activity against human SW620 cells assessed as cell growth at 0.0001 M incubated for 48 hrs by SRB assay relative to control; assay type: functional; settings: read-out: Activity
HOP-62 = assay: Antiproliferative activity against human HOP-62 cells assessed as cell growth at 0.0001 M incubated for 48 hrs by SRB assay relative to control; assay type: functional; settings: read-out: Activity; in short: as §1
RPMI-8226 = assay: Antiproliferative activity against human RPMI-8226 cells assessed as cell growth at 0.00000001 M incubated for 48 hrs by SRB assay relative to control; assay type: functional; settings: dose 10 nM, read-out: Activity
M14 = assay: Antiproliferative activity against human M14 cells assessed as cell growth at 0.00000001 M incubated for 48 hrs by SRB assay relative to control; assay type: functional; settings: dose 10 nM, read-out: Activity
A498 = assay: Growth inhibition against human A498 cells incubated for 48 hrs by sulforhodamine B assay; assay type: functional
Calf thymus DNA = assay: Displacement of ethidium bromide from calf thymus DNA assessed as Stern-Volmer quenching constant upto 85 uM by fluorescence based spectroscopic analysis; assay type: nucleic-acid assay; settings: Bos taurus
CAKI-1 = assay: Antiproliferative activity against human CAKI-1 cells assessed as cell growth at 0.00001 M incubated for 48 hrs by SRB assay relative to control; assay type: functional; settings: read-out: Activity; in short: as §2
SK-MEL-28 = assay: Antiproliferative activity against human SK-MEL-28 cells assessed as cell growth at 0.00000001 M incubated for 48 hrs by SRB assay relative to control; assay type: functional; settings: dose 10 nM, read-out: Activity
HCC 2998 = assay: Antiproliferative activity against human HCC 2998 cells assessed as cell growth at 0.0000001 M incubated for 48 hrs by SRB assay relative to control; assay type: functional; settings: dose 100 nM, read-out: Activity; in short: as §1
SF-539 = assay: Antiproliferative activity against human SF-539 cells assessed as cell growth at 0.0001 M incubated for 48 hrs by SRB assay relative to control; assay type: functional; settings: read-out: Activity

Row | SMILES | TGI (SK-MEL-2) [nM] | Activity (HEK293) [%] | GI50 (COLO 205 [1]) [nM] | growth at 10 µM (Malme-3M) [%] | growth at 0.1 µM (OVCAR-8) [%] | growth at 100 µM (HOP-92 [2]) [%] | growth at 1 µM (OVCAR-3) [%] | growth at 1 µM (T47D [3]) [%] | growth at 10 µM (IGROV-1) [%] | CC50 (SK-OV-3) [nM] | TGI (NCI-H322M) [nM] | growth at 100 µM (NCI-H23) [%] | growth at 0.01 µM (OVCAR-4) [%] | GI50 (T47D [4]) [nM] | GI50 (HT-29) [nM] | growth at 100 µM (SK-MEL-5) [%] | growth at 0.01 µM (HL-60) [%] | growth at 10 µM (T47D [5]) [%] | growth at 0.1 µM (HCT-15) [%] | GI50 (SR) [nM] | further results
1 | COc1ccc(-c2cn3ccnc3c(-c3ccc4ncn(C5CCCCC5)c4c3)n2)cc1 | > 100000 | 14.79 | 2220 | 51 | 106 | 9 | 19 | 45 | 19 | > 100000 | > 100000 | 22 | 96 | 760 | 383 | -31 | 97 | -24 | 99 | 890 | growth at 0.1 µM (TK-10): 88%; growth at 100 µM (COLO 205 [6]): -5%; growth at 10 µM (UACC-257): 60%; TGI (HOP-92 [7]): > 100000 nM; growth at 0.01 µM (NCI/ADR-RES): 100%; growth at 100 µM (SW-620): 19%; growth at 100 µM (HOP-62): 8%; growth at 0.01 µM (RPMI-8226): 104%; growth at 0.01 µM (M14): 99%; GI50 (A498): 742 nM; KSV (Calf thymus DNA): 0.82 10^4/M; growth at 10 µM (CAKI-1): 25%; growth at 0.01 µM (SK-MEL-28): 94%; growth at 0.1 µM (HCC 2998): 94%; growth at 100 µM (SF-539): -19%
2 | c1ccc(Cn2cnc3ccc(-c4nc(-c5ccc6c(c5)ncn6C5CCCCC5)cn5ccnc45)cc32)cc1 | 4850 | 13.6 | 1880 | -10 | 114 | -80 | 94 | 61 | 3 | > 100000 | > 100000 | -79 | 94 | 1490 | 1890 | -46 | 104 | -2 | 96 | 1680 | growth at 0.1 µM (TK-10): 84%; growth at 100 µM (COLO 205 [6]): -39%; growth at 10 µM (UACC-257): -64%; TGI (HOP-92 [7]): 2620 nM; growth at 0.01 µM (NCI/ADR-RES): 100%; growth at 100 µM (SW-620): 7%; growth at 100 µM (HOP-62): 5%; growth at 0.01 µM (RPMI-8226): 108%; growth at 0.01 µM (M14): 87%; GI50 (A498): 1860 nM; KSV (Calf thymus DNA): 0.74 10^4/M; growth at 10 µM (CAKI-1): 17%; growth at 0.01 µM (SK-MEL-28): 94%; growth at 0.1 µM (HCC 2998): 98%; growth at 100 µM (SF-539): -38%
